Screening results deposited in PubChem by several laboratories.
GRK2 inh = human GRK2 inhibition via aptamer displacement; bead flow cytometry, FAM-aptamer displacement from GRK2; P25098; inhibition of aptamer binding, % at 10 µM; 330,000 compounds, 0.59% hits;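 active means inhibition of aptamer binding above 40%, roughly 3 SD of noise, on plates passing a quality check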;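 further: median bead fluorescence of bound FAM aptamer so fluorescent compounds give negative values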
LMPTP block = blocks human LMPTP phosphatase; P24666; recombinant LMPTP-A, OMFP fluorogenic substrate, fluorescence intensity; inhibition, % at 20 µM; 360,000 compounds, 0.22% hits;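 active means compounds that cut the enzyme signal by at least half of the control window in the single-dose screen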;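 further: plate controls were DMSO wells with enzyme plus substrate for no effect and substrate without enzyme for full effect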
Target sequence (P24666 whole entry, looked up): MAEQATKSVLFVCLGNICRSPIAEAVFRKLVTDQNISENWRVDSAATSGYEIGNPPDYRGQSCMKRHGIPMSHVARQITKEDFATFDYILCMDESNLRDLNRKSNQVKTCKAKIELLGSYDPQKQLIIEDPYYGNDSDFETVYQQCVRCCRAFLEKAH
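Test system – LMPTP-A phosphatase enzyme · Quantity – 0.625 nM LMPTP-A final · Reagent – OMFP substrate, 400 µM final · Dosing – one test concentration per compound, 20 µM, with 3% DMSO overall · Timing – 50 min enzyme reaction at room temperature, protected from light · Detection – fluorescence intensity · Controls – substrate-only low control, DMSO enzyme-plus-substrate high control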
STEP block = STEP (human) phosphatase inhibition; P54829; recombinant STEP, OMFP fluorogenic substrate, fluorescence; inhibition, % at 20 µM; 360,000 compounds, 0.25% hits;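 active means inhibition at 20 µM, scaled per plate between control wells, above about 37%, limit read from the data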;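 further: 0% = DMSO with enzyme and substrate and 100% = substrate only without enzyme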
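System: isolated STEP enzyme; schedule: 20 min enzyme reaction at room temperature, protected from light; medium: Bis-Tris buffer pH 6.0, 2.5 mM DTT, 0.005% Tween 20; signal: fluorescence, 480/540 nm; dosing: single compound dose of 20 µM, 1% DMSO final; also added: OMFP substrate, 25 µM final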
Scp-1 inhibitor = Scp-1 (human) phosphatase inhibition; 340,000 compounds, 0.88% hits; Recombinant Scp1, phosphopeptide, malachite green phosphate absorbance; Q9GZU7; inhibition, % at 20 µM;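 active means inhibition above about 50% at 20 µM, limit read from the data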;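 further: plate controls were DMSO wells with enzyme for no effect and wells lacking enzyme for full effect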
Target sequence (Q9GZU7 76-261 limits assumed): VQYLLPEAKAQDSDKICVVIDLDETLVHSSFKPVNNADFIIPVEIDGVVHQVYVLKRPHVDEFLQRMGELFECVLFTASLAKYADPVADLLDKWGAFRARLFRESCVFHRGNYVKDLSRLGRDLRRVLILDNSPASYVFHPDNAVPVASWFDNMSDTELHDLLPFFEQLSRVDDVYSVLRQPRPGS
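Test system: SCP-1 phosphatase catalytic domain, residues 76-261 | Compound dosing: One concentration, 20 µM, with 1.0% DMSO | Schedule: 45 min room-temperature reaction, 5 min colour, 30 min stabiliser | Detection: Absorbance at 630 nm | Read-out basis: % inhibition of SCP-1 phosphate liberation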
DNMT1 block = blocks human DNA methyltransferase DNMT1; P26358; DNMT1 molecular beacon, Hinp1I cleavage, fluorescence; inhibition (reported as % activation of signal), % at 10 µM; 360,000 compounds, 0.83% hits; AID 588458; in the data active means inhibition above about 50%
SUMO1-SIM PPI = SUMO1-SIM interaction modulation; SUMO1 binding to a labelled peptide, TR-FRET, 1 h; inhibition, % at 20 µM; 360,000 compounds, 0.33% hits; AID 602429; in the data active means inhibition above about 37%
Target sequence (P63165 whole entry, looked up): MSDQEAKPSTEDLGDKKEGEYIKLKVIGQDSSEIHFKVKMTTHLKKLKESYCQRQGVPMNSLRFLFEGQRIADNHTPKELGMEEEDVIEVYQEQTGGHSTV
The depositor's hits bear a star; i = inactive; . = no result given. Only some compounds are listed: those with a hit (about 2.2% of all), similar ones and a draw of the others.

SMILES	GRK2 inh	LMPTP block	STEP block	Scp-1 inhibitor	DNMT1 block	SUMO1-SIM PPI
CCCCNc1ccc2c3c(cccc13)C(=O)N(CCCC)C2=O	.	-4.3	-305.0	-17.7	60.6*	-74.4
Clc1cccc(Cl)c1Cn1cnc(=NCc2ccco2)c2[nH]cnc21	1.0	84.4*	4.5	5.7	1.1	1.8
O=C(CSc1nc2ccccc2c(=O)[nH]1)c1ccc(O)c(O)c1	3.0	18.2	1.5	55.1*	14.4	21.6
CCOC(=O)CN(C(=O)CNC(=O)c1ccco1)C(C(=O)NC1CCCC1)c1ccccc1OCC (stereo unspecified)	2.0	-0.8	0.6	-9.2	-0.2	-2.4
COc1cccc(C(=O)NCC(=O)N/N=C/c2cccc(OC(=O)c3ccc([N+](=O)[O-])cc3)c2)c1	4.0	0.6	3.2	-6.9	-0.9	-5.9
CC1=NOC(=O)/C1=C\c1ccc(-c2cccc(Cl)c2)o1	0.0	4.3	7.5	-4.4	57.2*	40.0*
OC(c1ccccc1)(c1nc(-c2ccc(Cl)cc2)cs1)C(F)(F)F (stereo unspecified)	.	2.1	-0.9	.	-17.8	-0.3
Brc1ccc(C2Nc3cccc4cccc(c34)N2)s1	2.0	0.0	8.2	-3.1	55.2*	8.7
COc1nnc(-c2ccc(C(=O)N3C[C@@H]4C[C@H](C3)c3cccc(=O)n3C4)cc2)c2ccccc12	.	3.9	-2.9	3.6	2.8	-1.0
COc1ccc(CCC(=O)OCC(=O)Nc2ccc3[nH]c(=O)[nH]c3c2)cc1	3.0	0.0	4.6	-4.7	-1.5	11.0
CC(=O)N(/N=C1\Sc2ccccc2C1=O)c1cccc(C)c1	0.0	2.7	-1.3	-3.6	51.4*	34.8
CO[C@@]1(NC(=O)C2SC(=C(C(N)=O)C(=O)O)S2)C(=O)N2C(C(=O)O)=C(CSc3nnnn3C)CS[C@@H]21 (stereo partly specified)	2.0	-1.2	-1.6	41.8	10.8	5.6
CC(CC(=O)c1ccc(F)cc1)N1CCN(c2ccccc2)CC1 (stereo unspecified)	.	0.7	2.6	-0.3	-17.1	-60.6
O=C(Nc1ccc2c(c1)OCO2)c1cc(-c2cccc(O)c2)on1	2.0	1.6	0.2	-3.4	-15.0	5.3
O=C(Nc1ccc(-c2nc3ccc(NC(=O)c4cccs4)cc3[nH]2)cc1)c1cccs1	0.0	6.7	41.6*	11.2	14.5	82.1*
Clc1cccc(-c2nc(NCc3cccnc3)c3ccccc3n2)c1	0.0	42.2	-1.0	-4.1	-9.9	9.7
COc1ccc(S(=O)(=O)Cc2ccc(C(=O)N3CCc4ccccc4C3)o2)cc1	0.0	0.2	0.8	-15.2	3.1	-1.3
COC(=O)Cc1ccc(OC2(C)CCN(Cc3ccccc3OC(F)F)C2)cc1 (stereo unspecified)	.	-1.4	-3.0	.	4.3	2.6
C=CCCC(=O)Nc1nc(C)c(-c2csc(Nc3cc(OC)ccc3OC)n2)s1	4.0	1.3	0.6	3.5	-28.8	0.1
COCCCNC(=O)/C(C#N)=C1\N=C(NC(=O)c2cccs2)c2ccccc21	0.0	2.6	0.7	-3.3	-1.0	-44.5
C#CCn1cc(C=C2C(=O)c3ccccc3C2=O)c2ccccc21	.	6.3	-5.0	-3.9	59.6*	-12.0
Cc1ccccc1C(=O)N1CCN(c2ccccn2)CC1	45.0*	-3.1	-3.2	-2.2	-1.2	1.7
Nc1nnc(SCCCC(=O)c2ccc(Br)cc2)s1	5.0	-0.3	0.1	4.6	2.1	43.0*
Cc1nc(N)nc(N)c1CCCc1ccc(Cl)c(Cl)c1	0.0	64.1*	0.0	-7.2	3.0	-2.8
C[C@@H]1COC(=O)[C@H](NC(=O)OCC2c3ccccc3-c3ccccc32)C/C=C\C[C@@H](CC(=O)N[C@@H](CO)Cc2ccccc2)C(=O)N1	4.0	-0.6	-0.5	-5.0	11.1	-3.3
SMILES	GRK2 inh	LMPTP block	STEP block	Scp-1 inhibitor	DNMT1 block	SUMO1-SIM PPI
Oc1ccc(NCc2ccccc2OCc2ccccc2)cc1	0.0	23.7	2.7	-10.1	-21.6	57.3*
C[C@@H]1CN([C@@H](C)CO)C(=O)c2cccc(NS(=O)(=O)c3cccs3)c2O[C@H]1CN(C)Cc1ccc(C(F)(F)F)cc1	4.0	-1.8	5.1	-1.6	-9.3	0.4
CC(C)[C@H](NC(=O)c1ccccc1Cl)C(=O)OCC(=O)NCc1ccc2c(c1)OCO2	42.0*	-0.7	-2.3	-6.5	4.3	-4.2
CCc1ccc(N=C2NC(=O)/C(=C/c3ccc(OCC(=O)O)c(OC)c3)S2)cc1	.	-0.7	0.6	11.0	-0.1	-4.1
CCC(c1nnc(SCc2nc3ccccc3s2)n1Cc1ccccc1)N(C)C (stereo unspecified)	0.0	1.3	2.3	-6.2	-4.8	-0.6
CS(=O)(=O)N1CCC(Oc2ccccc2C(=O)NC(C2CC2)C2CC2)CC1	4.0	-1.5	-2.2	-0.3	5.0	40.2*
Nc1sc(-c2ccccc2)cc1C(=O)N1CCN(c2ccccc2)CC1	.	2.6	.	.	.	-0.3
CCN(C(=O)c1cn(CC)c(=O)c2cc(OC)c(OC)cc12)c1ccccc1C	0.0	1.3	0.6	-8.7	2.6	-0.6
O=C1C=C(O)c2c(O)cccc2C1=O	0.0	.	.	.	.	.
N#Cc1cccc(NC(=O)CSc2ccc3c4c(cccc24)C(=O)c2ccccc2-3)c1	0.0	27.1	-8.8	41.8	82.2*	-14.5
CC(CCCN1CCCC1)Nc1ccnc2cc(Cl)ccc12 (stereo unspecified)	.	76.2*	-5.7	-15.3	8.6	-41.6
CC(CC(=O)Nc1nncs1)c1ccccc1 (stereo unspecified)	1.0	-1.5	-1.7	0.8	2.4	-3.0
COc1cc(/C=C2/C(=O)NN(c3ccc(Cl)cc3)C2=O)cc(Br)c1O	7.0	65.3*	83.2*	35.0	47.8	74.5*
COc1cc(-c2cccs2)cc(=O)c2c(C)oc(C)c12	0.0	3.2	2.1	-3.7	70.9*	13.3
CCOC(=O)COc1nc(C)c(Br)c(OC)n1	2.0	-0.8	-2.6	1.5	2.3	61.1*
COC1=CC(C)C2CC3OC(O)CC4C(C)=C(OC)C(=O)C(C2(C)C1=O)C34C (stereo unspecified)	.	0.4	-4.6	.	-2.8	-0.1
CN1CCN(C(=O)c2cnn(-c3ccccc3)c2NC(=O)c2ccccc2Cl)CC1	0.0	0.4	0.9	-5.5	-2.2	55.2*
Cc1nc(N)nc(N)c1-c1ccc(Cl)c(Cl)c1	.	56.7*	1.7	-4.7	7.5	-2.6
